Results published in article PMC9924909 (Brain, 2022).
Entries after “also recorded” stand apart in the source; their conditions may differ.

How the values were obtained:
[1] = system: glucosylceramide synthase; conditions: cited from earlier work
[2] = system: mouse models of neurological GD; conditions: cited from earlier work
adults with GD3 = assay: Safety and tolerability, LEAP trial; format: in vivo, human; conditions: 1 year, 11 patients
Method in brief: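 Open-label, single-arm study at six centres: 11 adults with GD3 took oral test compound 15 mg once daily with maintenance IV imiglucerase every 2 weeks (stable doses 38.5–125 U/kg). Safety and tolerability were assessed over 52 weeks. No pre-specified statistical testing.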

CYP3A = conditions: no reference given; cited from earlier work
[3] = venglustat in combination with imiglucerase

CC(C)(NC(=O)O[C@@H]1CN2CCC1CC2)c1csc(-c2ccc(F)cc2)n1 [Venglustat]
inhibition of glucosylceramide formation [1]: potent and specific inhibitor
glycolipid accumulation in liver and brain [2]: reduced accumulation of gluco-series glycolipids in the liver and brain
median survival of treated mice ([2]; increased from 45 days): 60 days
increase in median survival ([2]; treated mice): 30%
adverse event: acne (adults with GD3): two events in two patients
adverse event: back pain (adults with GD3): nine events in five patients
adverse event: diarrhoea (adults with GD3): two events in two patients
adverse event: headache (adults with GD3): ten events in six patients
adverse event: upper respiratory tract infection (adults with GD3): two events in two patients
adverse event: vomiting (adults with GD3): two events in two patients
severity of most adverse events (adults with GD3): mild or moderate, transient
deaths and serious adverse events (adults with GD3; venglustat 15 mg once daily in combination with imiglucerase): no deaths, serious adverse events; also recorded: no deaths or serious adverse events
discontinuation of study treatment (adults with GD3; [3]): no patient discontinued
patients with at least one adverse event (adults with GD3; [3]): 11
metabolism by CYP3A (CYP3A): principally metabolized by the CYP3A cytochrome complex
